Test system: Canis familiaris
Experiment: Inhibition of apomorphine induced emesis in dogs following p.o. administration.
Type: functional
Conditions: Canis lupus familiaris, po
How it was run: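 Dogs were fasted and dosed 1 h before apomorphine 0.1 mg/kg s.c. Vomits within 30 min were counted and compared with the same dog's count 2 weeks earlier. ED50 was found by the up-and-down method.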

SMILES	ED50 [mg/kg]
CCN1CCCC1CNC(=O)c1cc(NS(=O)(=O)N(C)C)c(C)cc1OC (stereo unspecified)	0.05
CCN1CCCC1CNC(=O)c1cc(NS(=O)(=O)NC)c(C)cc1OC (stereo unspecified)	> 1
CCN1CCCC1CNC(=O)c1cc(N(C)S(=O)(=O)N(C)C)c(Cl)cc1OC (stereo unspecified)	0.1
CCN1CCCC1CNC(=O)c1cc(S(N)(=O)=O)ccc1OC (stereo unspecified) [SULPIRIDE]	0.09
CCN1CCCC1CNC(=O)c1cc(N(C)S(C)(=O)=O)c(Cl)cc1OC (stereo unspecified)	0.1
CCN1CCCC1CNC(=O)c1cc(NS(=O)(=O)N(C)C)c(Cl)cc1OC (stereo unspecified)	0.05
CCN1CCCC1CNC(=O)c1cc(N(C)S(N)(=O)=O)c(Cl)cc1OC (stereo unspecified)	1
CCN1CCCC1CNC(=O)c1cc(N(C)S(N)(=O)=O)c(C)cc1OC (stereo unspecified)	1
CCN1CCCC1CNC(=O)c1cc(NS(N)(=O)=O)c(Cl)cc1OC (stereo unspecified)	1
CCN1CCCC1CNC(=O)c1cc(NS(N)(=O)=O)ccc1OC (stereo unspecified)	10
CCN1CCCC1CNC(=O)c1cc(NS(=O)(=O)NC)ccc1OC (stereo unspecified)	> 1
CCN1CCCC1CNC(=O)c1cc(N(C)S(=O)(=O)N(C)C)ccc1OC (stereo unspecified)	1
CCN1CCCC1CNC(=O)c1cc(NS(C)(=O)=O)c(C)cc1OC (stereo unspecified)	1
CCN1CCCC1CNC(=O)c1cc(N(C)S(=O)(=O)N(C)C)c(C)cc1OC (stereo unspecified)	1
CCN1CCCC1CNC(=O)c1cc(N(C)S(N)(=O)=O)ccc1OC (stereo unspecified)	1
CCN1CCCC1CNC(=O)c1cc(NS(=O)(=O)N(C)C)ccc1OC (stereo unspecified)	1
CCN1CCCC1CNC(=O)c1cc(NS(N)(=O)=O)c(C)cc1OC (stereo unspecified)	> 1
CCN1CCCC1CNC(=O)c1cc(NS(C)(=O)=O)ccc1OC (stereo unspecified)	2
CCN1CCCC1CNC(=O)c1cc(N(C)S(C)(=O)=O)ccc1OC (stereo unspecified)	0.17
CCN1CCCC1CNC(=O)c1cc(NS(=O)(=O)NC)c(Cl)cc1OC (stereo unspecified)	> 1
CCN1CCCC1CNC(=O)c1cc(N(C)S(C)(=O)=O)c(C)cc1OC (stereo unspecified)	1
CCN1CCCC1CNC(=O)c1cc(NS(C)(=O)=O)c(Cl)cc1OC (stereo unspecified)	0.1

Test system: Mus musculus
Experiment: Inhibition of apomorphine induced climbing in mice following p.o. administration.
Type: functional
Conditions: po
How it was run: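 Mice in two to three groups of 10 got the drug orally as a gum arabic suspension, then apomorphine 1 mg/kg s.c. 60 min later. Each mouse was caged in wire mesh and watched for 3 min from 20 min after apomorphine for wall-climbing, judged against a control group. ED50 (mg/kg) came from regression analysis.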

SMILES	ED50 [mg/kg]
CCN1CCCC1CNC(=O)c1cc(NS(=O)(=O)N(C)C)c(C)cc1OC (stereo unspecified)	13.3
CCN1CCCC1CNC(=O)c1cc(NS(=O)(=O)NC)c(C)cc1OC (stereo unspecified)	> 50
CCN1CCCC1CNC(=O)c1cc(N(C)S(=O)(=O)N(C)C)c(Cl)cc1OC (stereo unspecified)	31.8
CCN1CCCC1CNC(=O)c1cc(S(N)(=O)=O)ccc1OC (stereo unspecified) [SULPIRIDE]	174
CCN1CCCC1CNC(=O)c1cc(N(C)S(C)(=O)=O)c(Cl)cc1OC (stereo unspecified)	7.7
CCN1CCCC1CNC(=O)c1cc(NS(=O)(=O)N(C)C)c(Cl)cc1OC (stereo unspecified)	8.3
CCN1CCCC1CNC(=O)c1cc(N(C)S(N)(=O)=O)c(Cl)cc1OC (stereo unspecified)	> 50
CCN1CCCC1CNC(=O)c1cc(N(C)S(N)(=O)=O)c(C)cc1OC (stereo unspecified)	> 50
CCN1CCCC1CNC(=O)c1cc(NS(N)(=O)=O)c(Cl)cc1OC (stereo unspecified)	> 50
CCN1CCCC1CNC(=O)c1cc(NS(N)(=O)=O)ccc1OC (stereo unspecified)	> 50
CCN1CCCC1CNC(=O)c1cc(NS(=O)(=O)NC)ccc1OC (stereo unspecified)	> 50
CCN1CCCC1CNC(=O)c1cc(N(C)S(=O)(=O)N(C)C)ccc1OC (stereo unspecified)	36.2
CCN1CCCC1CNC(=O)c1cc(NS(C)(=O)=O)c(C)cc1OC (stereo unspecified)	35.6
CCN1CCCC1CNC(=O)c1cc(N(C)S(=O)(=O)N(C)C)c(C)cc1OC (stereo unspecified)	> 50
CCN1CCCC1CNC(=O)c1cc(N(C)S(N)(=O)=O)ccc1OC (stereo unspecified)	> 50
CCN1CCCC1CNC(=O)c1cc(NS(=O)(=O)N(C)C)ccc1OC (stereo unspecified)	> 50
CCN1CCCC1CNC(=O)c1cc(NS(N)(=O)=O)c(C)cc1OC (stereo unspecified)	> 50
CCN1CCCC1CNC(=O)c1cc(NS(C)(=O)=O)ccc1OC (stereo unspecified)	> 50
CCN1CCCC1CNC(=O)c1cc(N(C)S(C)(=O)=O)ccc1OC (stereo unspecified)	22.9
CCN1CCCC1CNC(=O)c1cc(NS(=O)(=O)NC)c(Cl)cc1OC (stereo unspecified)	> 50
CCN1CCCC1CNC(=O)c1cc(N(C)S(C)(=O)=O)c(C)cc1OC (stereo unspecified)	26.1
CCN1CCCC1CNC(=O)c1cc(NS(C)(=O)=O)c(Cl)cc1OC (stereo unspecified)	9.1

Test system: not listed separately
Experiment: Toxicity in mice following p.o. administration.
Type: organism-based
Conditions: mouse, in vivo, po
How it was run: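 Groups of 10 mice received the drug orally. Deaths were scored on day 7 after dosing, and LD50 (mg/kg) was obtained by graphical interpolation.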

SMILES	LD50 [mg/kg]
CCN1CCCC1CNC(=O)c1cc(NS(=O)(=O)N(C)C)c(C)cc1OC (stereo unspecified)	> 1000
CCN1CCCC1CNC(=O)c1cc(NS(=O)(=O)NC)c(C)cc1OC (stereo unspecified)	> 1000
CCN1CCCC1CNC(=O)c1cc(N(C)S(=O)(=O)N(C)C)c(Cl)cc1OC (stereo unspecified)	750
CCN1CCCC1CNC(=O)c1cc(S(N)(=O)=O)ccc1OC (stereo unspecified) [SULPIRIDE]	> 3000
CCN1CCCC1CNC(=O)c1cc(N(C)S(C)(=O)=O)c(Cl)cc1OC (stereo unspecified)	> 500
CCN1CCCC1CNC(=O)c1cc(NS(=O)(=O)N(C)C)c(Cl)cc1OC (stereo unspecified)	> 1000
CCN1CCCC1CNC(=O)c1cc(N(C)S(N)(=O)=O)c(Cl)cc1OC (stereo unspecified)	> 1000
CCN1CCCC1CNC(=O)c1cc(N(C)S(N)(=O)=O)c(C)cc1OC (stereo unspecified)	> 1000
CCN1CCCC1CNC(=O)c1cc(NS(N)(=O)=O)c(Cl)cc1OC (stereo unspecified)	> 1000
CCN1CCCC1CNC(=O)c1cc(NS(N)(=O)=O)ccc1OC (stereo unspecified)	> 1000
CCN1CCCC1CNC(=O)c1cc(NS(=O)(=O)NC)ccc1OC (stereo unspecified)	> 1000
CCN1CCCC1CNC(=O)c1cc(N(C)S(=O)(=O)N(C)C)ccc1OC (stereo unspecified)	750
CCN1CCCC1CNC(=O)c1cc(NS(C)(=O)=O)c(C)cc1OC (stereo unspecified)	750
CCN1CCCC1CNC(=O)c1cc(N(C)S(=O)(=O)N(C)C)c(C)cc1OC (stereo unspecified)	750
CCN1CCCC1CNC(=O)c1cc(N(C)S(N)(=O)=O)ccc1OC (stereo unspecified)	> 1000
CCN1CCCC1CNC(=O)c1cc(NS(=O)(=O)N(C)C)ccc1OC (stereo unspecified)	750
CCN1CCCC1CNC(=O)c1cc(NS(N)(=O)=O)c(C)cc1OC (stereo unspecified)	> 1000
CCN1CCCC1CNC(=O)c1cc(NS(C)(=O)=O)ccc1OC (stereo unspecified)	> 500
CCN1CCCC1CNC(=O)c1cc(N(C)S(C)(=O)=O)ccc1OC (stereo unspecified)	> 1000
CCN1CCCC1CNC(=O)c1cc(NS(=O)(=O)NC)c(Cl)cc1OC (stereo unspecified)	> 1000
CCN1CCCC1CNC(=O)c1cc(N(C)S(C)(=O)=O)c(C)cc1OC (stereo unspecified)	> 1000
CCN1CCCC1CNC(=O)c1cc(NS(C)(=O)=O)c(Cl)cc1OC (stereo unspecified)	> 1000

Reference: ChEMBL document CHEMBL1122720, “Synthesis and neuroleptic activity of N-[(1-ethyl-2-pyrrolidinyl)methyl]-2-methoxy-5-sulfonamidobenzamide s” (J Med Chem, 1984)
